Assay results taken from ChEMBL document CHEMBL4765334, “Chemical profiling of HIV-1 capsid-targeting antiviral PF74” (Eur J Med Chem, 2020).

Assays:
TZM = test: Cytotoxicity against human TZM-GFP cells incubated for 72 hrs by XTT assay; format: cell-based; settings: tzm, 72 h
Method in brief: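 TZM-GFP cells seeded at 1 × 10^4 per well and exposed continuously to increasing compound concentrations for 72 h. Viable cell number read by XTT proliferation kit. CC50 fitted as log(inhibitor) vs normalized response, variable slope, per independent assay and averaged. Run in duplicate, at least two independent experiments, reported as mean ± standard deviation.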

[1] = tested on: Human immunodeficiency virus 1; test: Binding affinity to covalently-crosslinked hexameric HIV1 capsid protein A14C/E45C/W184A/M185A mutant expressed in Escherichia coli BL21(DE3)RIL assessed as change in melting temperature at 20 uM incubated for 30 mins by thermal shift dye based fluorescence analysis
Method in brief: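 Thermal shift: 15 μM CA121 in 50 mM sodium phosphate pH 8.0 with Sypro Orange and compound at 20 μM final or DMSO control. Heated 25 to 95 °C at 0.2 °C/10 s; fluorescence Ex 475–500, Em 520–590 nm. ΔTm = Tm(compound) − T0(DMSO) for CA hexamer melting.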

[2] = tested on: Human immunodeficiency virus 1; test: Antiviral activity against HIV1 NL4-3 infected in human TZM-GFP cells assessed as number of GFP positive cells incubated for 48 hrs by imaging reader; format: functional, organism-based; settings: Human immunodeficiency virus 1, NL4-3, TZM
Method in brief: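 TZM-GFP cells seeded 1 × 10^4/well and given increasing compound concentrations 24 h later; infected with HIV-1 NL4-3 (MOI = 1) after a further 24 h. Read-out after 48 h: GFP-positive cell counts (LTR-driven) versus DMSO controls. EC50 fitted as log(inhibitor) vs normalized response, variable slope, per experiment and averaged; mean ± SD, duplicates, at least two independent experiments.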

[3] = Metabolic stability at phase 1 in mouse liver microsomes assessed as half life at 1 uM by LC-MS/MS analysis; format: ADME, Microsome; settings: for half-life at 1 µM: liver microsomes
[4] = Stability of the compound in mouse plasma assessed as half life incubated for 3 hrs by LC-MS/MS analysis; format: ADME, cell-free
[5] = Stability of the compound in human plasma assessed as half life incubated for 3 hrs by LC-MS/MS analysis; format: ADME, cell-free
[6] = Metabolic stability at phase 1 in human liver microsomes assessed as half life at 1 uM by LC-MS/MS analysis; format: ADME, Microsome

Row | Structure (SMILES) | CC50 (TZM) [µM] | ΔTm [1] [°C] | EC50 [2] [µM] | half-life at 1 µM [3] [min] | t1/2 [4] [min] | t1/2 [5] [min] | t1/2 [6] [min] | t1/2 ([3]; microsomes, 1 µM) [min]
1 | O=C(Cc1c[nH]c2ccccc12)N[C@@H](Cc1ccccc1)C(=O)Nc1cccc(-c2nnn[nH]2)c1 | > 100 | -0.7 | > 20 |  |  |  |  | 
2 | CN(C(=O)[C@H](Cc1ccccc1)NC(=O)Cc1c[nH]c2ccccc12)c1ccc(F)cc1 | > 100 | 3.3 | 1.8 | 0.5 | > 360 | > 360 | 1.3 | 
3 | CCn1cc(CC(=O)N[C@@H](Cc2ccccc2)C(=O)N(C)c2ccc(C)cc2)c2ccccc21 | 14 | 8.6 | 0.34 |  |  |  |  | 
4 | Cc1ccc(N(C)C(=O)[C@H](Cc2ccccc2)NC(=O)Cc2c(C)[nH]c3ccccc23)cc1 | 72 | 9.1 | 0.31 | 0.5 | > 360 | > 360 | 0.9 | 
5 | Cc1[nH]c2ccccc2c1CC(=O)N[C@@H](Cc1ccccc1)C(=O)Nc1ccc(C#N)cc1 | > 100 | -0.6 | > 20 |  |  |  |  | 
6 | Cc1[nH]c2ccccc2c1CC(=O)N[C@@H](Cc1ccccc1)C(=O)N(C)c1cccnn1 | > 100 | 3.2 | 3.7 |  |  |  |  | 
7 | Cc1cc(NC(=O)[C@H](Cc2ccccc2)NC(=O)Cc2c(C)[nH]c3ccccc23)n[nH]1 | > 100 | 0 | > 20 |  |  |  |  | 
8 | CCn1c(C)c(CC(=O)N[C@@H](Cc2ccccc2)C(=O)N(C)c2ccc(C)cc2)c2ccccc21 | 18 | 11 | 0.23 |  |  |  |  | 
9 | Cc1[nH]c2ccccc2c1CC(=O)N[C@@H](Cc1ccccc1)C(=O)Nc1ccc(Cl)cc1 | > 100 | 0 | > 20 |  |  |  |  | 
10 | Cc1[nH]c2ccccc2c1CC(=O)N[C@@H](Cc1ccccc1)C(=O)N(C)c1cccc(F)c1 | > 50 | 6.2 | 0.69 |  |  |  |  | 
11 | CCN(C(=O)[C@H](Cc1ccccc1)NC(=O)Cc1c(C)n(CC)c2ccccc12)c1ccccc1 | 20 | 10 | 0.56 |  |  |  |  | 
12 | CCn1cc(CC(=O)N[C@@H](Cc2ccccc2)C(=O)N(C)c2cccc(F)c2)c2ccccc21 | 31 | 5.9 | 0.84 |  |  |  |  | 
13 | Cc1[nH]c2ccccc2c1CC(=O)N[C@@H](Cc1ccccc1)C(=O)N(C)c1cccc(C(F)(F)F)c1 | 18 | 5.4 | 0.58 |  |  |  |  | 
14 | Cc1c(CC(=O)N[C@@H](Cc2ccccc2)C(=O)N(C)c2cccc(F)c2)c2ccccc2n1C(C)C | 17 | 7 | 0.29 |  |  |  |  | 
15 | Cc1[nH]c2ccccc2c1CC(=O)N[C@@H](Cc1ccccc1)C(=O)Nc1nc2ccccc2[nH]1 | 15 | -0.6 | 11 |  |  |  |  | 
16 | CN(C(=O)[C@H](Cc1ccccc1)NC(=O)Cc1c[nH]c2ccccc12)c1ccc(Cl)cc1 | < 50 | 4.6 | 0.45 |  |  |  |  | 
17 | O=C(Cc1c[nH]c2ccccc12)N[C@@H](Cc1ccccc1)C(=O)Nc1nc2ccccc2[nH]1 | 44 | -0.6 | > 20 |  |  |  |  | 
18 | O=C(Cc1c[nH]c2ccccc12)N[C@@H](Cc1ccccc1)C(=O)NCc1cccc2[nH]ccc12 | < 100 | 0.5 | > 20 |  |  |  |  | 
19 | O=C(Cc1c[nH]c2ccccc12)N[C@@H](Cc1ccccc1)C(=O)Nc1ccccc1 | 96 | 0 | > 20 |  |  |  |  | 
20 | CCn1c(C)c(CC(=O)N[C@@H](Cc2ccccc2)C(=O)N(C)c2cccc(Cl)c2)c2ccccc21 | 16 | 9.2 | 0.49 |  |  |  |  | 
21 | CCN(C(=O)[C@H](Cc1ccccc1)NC(=O)Cc1c[nH]c2ccccc12)c1ccccc1 | 70 | 6.4 | 0.44 |  |  |  |  | 
22 | Cc1cc(NC(=O)[C@H](Cc2ccccc2)NC(=O)Cc2c[nH]c3ccccc23)n[nH]1 | > 100 | 0 | > 20 |  |  |  |  | 
23 | O=C(Cc1c[nH]c2ccccc12)N[C@@H](Cc1ccccc1)C(=O)Nc1cccnn1 | > 100 | 0.8 | > 20 |  |  |  |  | 
24 | CCn1cc(CC(=O)N[C@@H](Cc2ccccc2)C(=O)N(C)c2cccc(Cl)c2)c2ccccc21 | 20 | 5.8 | 2 |  |  |  |  | 
25 | O=C(Cc1c[nH]c2ccccc12)N[C@@H](Cc1ccccc1)C(=O)NC(c1ccccc1)c1ccccc1 | > 100 | -1.6 | > 20 |  |  |  |  | 
26 | Cc1c(CC(=O)N[C@@H](Cc2ccccc2)C(=O)N(C)c2cccc(Cl)c2)c2ccccc2n1C(C)C | 14 | 5.5 | 0.36 |  |  |  |  | 

Row | Structure (SMILES) | CC50 (TZM) [µM] | ΔTm [1] [°C] | EC50 [2] [µM] | half-life at 1 µM [3] [min] | t1/2 [4] [min] | t1/2 [5] [min] | t1/2 [6] [min] | t1/2 ([3]; microsomes, 1 µM) [min]
27 | Cc1[nH]c2ccccc2c1CC(=O)N[C@@H](Cc1ccccc1)C(=O)Nc1cccc(C#N)c1 | > 100 | -0.5 | > 20 |  |  |  |  | 
28 | CN(C(=O)[C@H](Cc1ccccc1)NC(=O)Cc1c[nH]c2ccccc12)c1cccnc1 | > 100 | -0.8 | > 20 |  |  |  |  | 
29 | Cc1[nH]c2ccccc2c1CC(=O)N[C@@H](Cc1ccccc1)C(=O)N(C)c1ccccc1 |  | 7.4 | 0.61 | 0.6 |  | > 360 |  | 
30 | CC(C)n1cc(CC(=O)N[C@@H](Cc2ccccc2)C(=O)N(C)c2cccc(F)c2)c2ccccc21 | 12 | 5.8 | 0.32 |  |  |  |  | 
31 | CCn1c(C)c(CC(=O)N[C@@H](Cc2ccccc2)C(=O)N(C)c2cccc(F)c2)c2ccccc21 | 20 | 10.8 | 0.33 |  |  |  |  | 
32 | CN(C(=O)[C@H](Cc1ccccc1)NC(=O)Cc1c[nH]c2ccccc12)c1cccc(Br)c1 | < 50 | 3.5 | 2 |  |  |  |  | 
33 | Cc1[nH]c2ccccc2c1CC(=O)N[C@@H](Cc1ccccc1)C(=O)Nc1cccnn1 | > 100 | 0 | > 20 |  |  |  |  | 
34 | CN(C(=O)[C@H](NC(=O)Cc1c[nH]c2ccccc12)c1ccccc1)c1ccccc1 | > 50 | 1.5 | > 20 |  |  |  |  | 
35 | Cc1[nH]c2ccccc2c1CC(=O)N[C@@H](Cc1ccccc1)C(=O)NC(c1ccccc1)c1ccccc1 | > 100 | 0 | > 20 |  |  |  |  | 
36 | Cc1[nH]c2ccccc2c1CC(=O)N[C@@H](Cc1ccccc1)C(=O)NC12CC3CC(CC(C3)C1)C2 | > 100 | -0.8 | > 20 |  |  |  |  | 
37 | CC(C)n1cc(CC(=O)N[C@@H](Cc2ccccc2)C(=O)N(C)c2ccc(Cl)cc2)c2ccccc21 | 10 | 7.1 | 0.32 |  |  |  |  | 
38 | Cc1[nH]c2ccccc2c1CC(=O)N[C@@H](Cc1ccccc1)C(=O)NCc1cccc2[nH]ccc12 | 36 | 0 | > 20 |  |  |  |  | 
39 | CN(C(=O)[C@H](Cc1ccccc1)NC(=O)Cc1c[nH]c2ccccc12)c1ccc(Cl)nc1 |  | 4.9 | 0.26 |  | > 360 | > 360 | 2.1 | 0.7
40 | Cc1ccc(N(C)C(=O)[C@H](Cc2ccccc2)NC(=O)Cc2c(C)n(C(C)C)c3ccccc23)cc1 | 10 | 8.4 | 0.63 |  |  |  |  | 
41 | Cc1[nH]c2ccccc2c1CC(=O)N[C@@H](Cc1ccccc1)C(=O)N(C)c1cccnc1 | > 100 | 0 | > 20 |  |  |  |  | 
42 | CCN(C(=O)[C@H](Cc1ccccc1)NC(=O)Cc1cn(C(C)C)c2ccccc12)c1ccccc1 | 15 | 5.7 | 0.87 |  |  |  |  | 
43 | Cc1[nH]c2ccccc2c1CC(=O)N[C@@H](Cc1ccccc1)C(=O)Nc1ccccc1 | 40 | 0.7 | > 20 |  |  |  |  | 
44 | Cc1[nH]c2ccccc2c1CC(=O)N[C@@H](Cc1ccccc1)C(=O)Nc1ccc2ncsc2c1 | 49 | 1.4 | 10 |  |  |  |  | 
45 | CCn1cc(CC(=O)N[C@@H](Cc2ccccc2)C(=O)N(C)c2ccc(Cl)cc2)c2ccccc21 | 16 | 8.6 | 0.25 |  |  |  |  | 
46 | Cc1cc(N(C)C(=O)[C@H](Cc2ccccc2)NC(=O)Cc2c(C)[nH]c3ccccc23)n[nH]1 | < 100 | 0 | > 20 |  |  |  |  | 
47 | CCn1c(C)c(CC(=O)N[C@@H](Cc2ccccc2)C(=O)N(C)c2ccc(Cl)cc2)c2ccccc21 | 27 | 11.9 | 0.24 |  |  |  |  | 
48 | Cc1c(CC(=O)N[C@@H](Cc2ccccc2)C(=O)N(C)c2ccc(Cl)cc2)c2ccccc2n1C(C)C | 14 | 8.5 | 0.15 |  |  |  |  | 
49 | CC(C)n1cc(CC(=O)N[C@@H](Cc2ccccc2)C(=O)N(C)c2cccc(Cl)c2)c2ccccc21 | 13 | 4.5 | 1.3 |  |  |  |  | 
50 | O=C(Cc1c[nH]c2ccccc12)N[C@@H](Cc1ccccc1)C(=O)O | > 50 | -0.6 | > 20 |  |  |  |  | 
51 | O=C(Cc1c[nH]c2ccccc12)N[C@@H](Cc1ccccc1)C(=O)Nc1ccc2ncsc2c1 | 68 | 0 | > 20 |  |  |  |  | 
